ChEMBL document CHEMBL1828547, “Synthesis and antimalarial activity of 2-guanidino-4-oxoimidazoline derivatives” (J Med Chem, 2011)
Converted amounts (≈) assume the structure as drawn. The source made the active and inactive calls. The calls are words filed in the database; no cut-off is given here.

Tests used:
Plasmodium berghei [1] = experiment: Antimalarial activity against Plasmodium berghei […] mouse model assessed as causal prophylactic activity at 320 mg/kg, po administered one day before infection, on day of infection and one day post infection; assay type: functional, organism-based; set-up: dose 320 mg/kg
Summary of the method: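 Sporozoite-inoculated P. berghei exoerythrocytic (EE) mouse model. Compound ground and suspended in hydroxyethylcellulose plus Tween 80 for oral dosing, given once daily for 3 consecutive days: day before, 4 h before, and day after sporozoite inoculation (days −1, 0, 1). Dose in (mg/kg)/day. Read-out is mice protected per group (causal prophylaxis) or delay in patency.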

[2] = Metabolic stability in mouse assessed as half life at 320 mg/kg, po by LC-MS/MS analysis; assay type: ADME, organism-based; set-up: dose 320 mg/kg, route oral; details: in vivo
Plasmodium falciparum [3] = experiment: Antimalarial activity against blood stage Plasmodium falciparum W2 assessed as [3H]-hypoxanthine uptake after 24 hrs by scintillation counting; assay type: functional, organism-based
[4] = Metabolic stability in human assessed as half life at 320 mg/kg, po by LC-MS/MS analysis; assay type: ADME, organism-based; set-up: dose 320 mg/kg, route oral
Plasmodium falciparum [5] = experiment: Antimalarial activity against blood stage Plasmodium falciparum D6 assessed as [3H]-hypoxanthine uptake after 24 hrs by scintillation counting; assay type: functional, organism-based
Plasmodium falciparum [6] = experiment: Antimalarial activity against blood stage Plasmodium falciparum TM91C235 assessed as [3H]-hypoxanthine uptake after 24 hrs by scintillation counting; assay type: functional, organism-based
Plasmodium berghei [7] = experiment: Antimalarial activity against Plasmodium berghei […] mouse model assessed as delay in patency time at 40 mg/kg, po administered one day before infection, on day of infection and one day post infection; assay type: functional
Summary of the method: (§1)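 Sporozoite-challenged exoerythrocytic mouse model using P. berghei. Compound ground and suspended in hydroxyethylcellulose with Tween 80 for oral dosing, given once daily for 3 consecutive days: day before, 4 h before, and day after sporozoite inoculation. Dose in (mg/kg)/day. Mice are scored for protection (causal prophylaxis) and for delay in patency.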

[8] = Metabolic stability in human assessed as half life at 160 mg/kg, po by LC-MS/MS analysis; assay type: ADME, organism-based; set-up: dose 160 mg/kg, route oral
Plasmodium berghei [9] = experiment: Antimalarial activity against Plasmodium berghei […] mouse model assessed as delay in patency time at 160 mg/kg, po administered one day before infection, on day of infection and one day post infection; assay type: functional; summary of the method: as §1
[10] = Metabolic stability in mouse assessed as half life at 160 mg/kg, po by LC-MS/MS analysis; assay type: ADME, organism-based; set-up: dose 160 mg/kg, route oral
Plasmodium berghei [11] = experiment: Antimalarial activity against Plasmodium berghei […] mouse model assessed as delay in patency time at 320 mg/kg, po administered one day before infection, on day of infection and one day post infection; assay type: functional; summary of the method: as §1
Plasmodium berghei [12] = experiment: Antimalarial activity against Plasmodium berghei […] mouse model assessed as causal prophylactic activity at 160 mg/kg, po administered one day before infection, on day of infection and one day post infection; assay type: functional, organism-based; set-up: dose 160 mg/kg; summary of the method: as §1
Plasmodium cynomolgi [13] = experiment: Antimalarial activity against Plasmodium cynomolgi infected in rhesus monkey assessed as delay in patency time at 50 mg/kg, po administered one day before infection, on day of infection followed by 1 day post infection; assay type: functional
Summary of the method: (§2)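 Rhesus monkeys challenged with P. cynomolgi sporozoites. Oral dosing on days −1, 0 and 1 in HECT or MC vehicle, with dose in (mg/kg)/day. Read-out is the first day of patency and the delay in patency relative to vehicle-treated controls.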

Plasmodium berghei [14] = experiment: Antimalarial activity against Plasmodium berghei […] mouse model assessed as causal prophylactic activity at 40 mg/kg, po administered one day before infection, on day of infection and one day post infection; assay type: functional, organism-based; set-up: dose 40 mg/kg; summary of the method: as §1
Plasmodium cynomolgi [15] = experiment: Antimalarial activity against Plasmodium cynomolgi infected in rhesus monkey assessed as delay in patency time at 1.78 mg/kg, po administered one day before infection, on day of infection followed by 1 day post infection; assay type: functional; summary of the method: as §2

Row | Compound | Activity (Plasmodium berghei [1]) | half-life [2] [min] | IC50 (Plasmodium falciparum [3]) [µg/mL] | half-life [4] [min] | IC50 (Plasmodium falciparum [5]) [µg/mL] | IC50 (Plasmodium falciparum [6]) [µg/mL] | Time (Plasmodium berghei [7]) [days] | half-life [8] [min] | Time (Plasmodium berghei [9]) [days] | half-life [10] [min] | Time (Plasmodium berghei [11]) [days] | Activity (Plasmodium berghei [12]) | Time (Plasmodium cynomolgi [13]) [days] | Activity (Plasmodium berghei [14]) | Time (Plasmodium cynomolgi [15]) [days]
1 | CCOC(=O)/N=C(/NC1=NC(=O)CN1c1ccc(Cl)c(Cl)c1)NC(C)C | inactive | > 60 | 0.25 (≈ 0.625 µM) | > 60 | 0.15 (≈ 0.375 µM) |  |  |  |  |  |  |  |  |  | 
2 | CC/N=C(\NC1=NC(=O)CN1C(C)C)Nc1ccc(Cl)c(Cl)c1 |  |  | 2.27 (≈ 6.37 µM) |  | 3.38 (≈ 9.49 µM) | 3.01 (≈ 8.45 µM) |  |  |  |  |  |  |  |  | 
3 | CN1CC(=O)N=C1N/C(=N\C(=O)OC(C)(C)C)Nc1ccc(Cl)c(Cl)c1 |  |  | 1.72 (≈ 4.3 µM) |  | 1.26 (≈ 3.15 µM) | 2.54 (≈ 6.35 µM) | 2 | < 10 | 1 | < 10 |  |  |  |  | 
4 | CC(C)(C)N1CC(=O)N=C1NC(=N)Nc1ccc(Cl)c(Cl)c1 | Active |  | 1.01 (≈ 2.95 µM) |  | 2.75 (≈ 8.04 µM) | > 5 |  | > 60 | 2 | > 60 |  |  |  |  | 
5 | CCC(CC)C(=O)/N=C(\NC1=NC(=O)CN1c1cccc(Cl)c1Cl)NC(C)C |  | > 60 | 1.55 (≈ 3.64 µM) | 59.2 | 0.78 (≈ 1.83 µM) |  |  |  |  |  | 2 |  |  |  | 
6 | CC(C)N1CC(=O)N=C1N/C(=N/c1ccc(Cl)c(Cl)c1)N1CCCCC1 |  |  | 1.98 (≈ 5 µM) |  | > 5 |  |  | 28 |  | 18 |  | inactive |  |  | 
7 | CC(C)N1CC(=O)N=C1N/C(=N\C(C)(C)C)Nc1ccc(Cl)c(Cl)c1 |  |  | 1.49 (≈ 3.88 µM) |  | 3 (≈ 7.81 µM) | 5.2 (≈ 13.5 µM) |  | 39.7 |  | 1.72 |  | inactive |  |  | 
8 | CC(C)NC(=N)NC1=NC(=O)CN1c1cccc(Cl)c1Cl |  | 13.5 | 0.7 (≈ 2.13 µM) | 53.7 | 1.1 (≈ 3.35 µM) | 2.19 (≈ 6.67 µM) |  |  |  |  |  |  |  |  | 
9 | CC(C)(C)N/C(=N/C1=NC(=O)CN1c1ccc(Cl)c(Cl)c1)Nc1ccc(Cl)c(Cl)c1 |  |  | 2.58 (≈ 5.3 µM) | > 60 | 2.45 (≈ 5.03 µM) |  |  |  |  | > 60 |  | inactive |  |  | 
10 | CC(C)n1cc(OC(=O)C(C)(C)C)nc1N/C(=N\C(=O)C(C)(C)C)Nc1ccc(Cl)c(Cl)c1 |  |  | > 12 |  | > 12 | > 12 |  | > 60 |  | > 60 |  | inactive |  |  | 
11 | CC/N=C(\NC1=NC(=O)CN1c1ccc(Cl)c(Cl)c1)Nc1ccc(Cl)c(Cl)c1 |  |  | > 5 | > 60 | 2.6 (≈ 5.66 µM) | > 5 |  |  |  | > 60 |  | inactive |  |  | 
12 | CC(C)N/C(=N\C(=O)C(C)(C)C)NC1=NC(=O)CN1c1ccc(Cl)c(Cl)c1 |  | 13.5 | 4.87 (≈ 11.8 µM) | 40.5 | 4.65 (≈ 11.3 µM) |  |  |  | 2 |  | 2 |  |  |  | 
13 | CC(C)N/C(=N/C(=O)OC(C)(C)C)NC1=NC(=O)CN1c1cccc(Cl)c1Cl |  | > 60 | 0.63 (≈ 1.47 µM) | > 60 | 0.56 (≈ 1.31 µM) | 0.9 (≈ 2.1 µM) |  |  |  |  |  |  |  |  | 
14 | CC(C)/N=C(\NC1=NC(=O)CN1C(C)C)Nc1ccc(Cl)c(Cl)c1 | Active | 17 | 0.37 (≈ 0.999 µM) | 53 | 1.65 (≈ 4.46 µM) | > 5 |  |  | 1 |  |  |  | 4 |  | 
15 | CCC(CC)C(=O)/N=C(\NC1=NC(=O)CN1C(C)C)Nc1ccc(Cl)c(Cl)c1 |  | 5 | 0.09 (≈ 0.211 µM) | 14 | 0.06 (≈ 0.141 µM) | 0.16 (≈ 0.375 µM) |  |  | 2 |  | 3 | inactive |  |  | 
16 | CCOC(=O)/N=C(\NC1=NC(=O)CN1C(C)C)Nc1ccc(Cl)c(Cl)c1 |  | > 60 | 2.8 (≈ 7 µM) | 34.3 | 2.86 (≈ 7.15 µM) |  |  |  | 2 |  | 2 | inactive |  |  | 
17 | CC(C)N1CC(=O)N=C1N/C(=N\C12CC3CC(CC(C3)C1)C2)Nc1ccc(Cl)c(Cl)c1 |  |  | 2.51 (≈ 5.43 µM) |  | 1.55 (≈ 3.35 µM) | 2.6 (≈ 5.62 µM) |  | 20.9 |  | 22.3 |  | inactive |  |  | 
18 | CC(C)N1CC(=O)N=C1N/C(=N/c1ccc(Cl)c(Cl)c1)N1CCCC1 |  |  | 2.2 (≈ 5.75 µM) |  | > 5 | > 5 |  | > 60 | 2 | > 60 |  |  |  |  | 
19 | CC(C)N1CC(=O)N=C1N/C(=N\C(=O)C(C)(C)C)Nc1ccc(Cl)c(Cl)c1 |  |  | 4.9 (≈ 11.9 µM) |  | 3.19 (≈ 7.74 µM) | > 1.28 |  | > 60 | 3 | > 60 |  |  | 0 | inactive | 
20 | CC(C)N1CC(=O)N=C1N/C(=N\C(=O)OC(C)(C)C)Nc1ccc(Cl)c(Cl)c1 |  |  | 0.74 (≈ 1.73 µM) |  | 1.6 (≈ 3.74 µM) | > 5 |  | 12.8 |  | 15.8 |  | Active | 2 |  | 
21 | CC(C)(C)OC(=O)/N=C(\NC1=NC(=O)CN1C(C)(C)C)Nc1ccc(Cl)c(Cl)c1 |  |  | > 5 |  | 2.9 (≈ 6.56 µM) | > 5 |  | < 10 |  | < 10 |  | Active |  |  | 
22 | CN1CC(=O)N=C1NC(=N)Nc1ccc(Cl)c(Cl)c1 |  |  | 2.57 (≈ 8.56 µM) |  | 3.42 (≈ 11.4 µM) | 3.31 (≈ 11 µM) |  | > 60 |  | > 60 |  | inactive |  |  | 
23 | CC(C)/N=C(\NC1=NC(=O)CN1c1ccc(Cl)c(Cl)c1)Nc1ccc(Cl)c(Cl)c1 | inactive |  | 2.86 (≈ 6.04 µM) |  | 1.66 (≈ 3.51 µM) | 2.83 (≈ 5.98 µM) |  | 39.2 |  | 27.2 | 1 | inactive |  |  | 
24 | CC(C)N1CC(=O)N=C1NC(=N)Nc1ccc(Cl)c(Cl)c1 |  |  | 2.57 (≈ 7.83 µM) |  | 3.42 (≈ 10.4 µM) | 3.31 (≈ 10.1 µM) | 6 | > 60 |  | 40 |  | inactive |  |  | 
25 | CC(C)/N=C(\NC1=NC(=O)CN1C)Nc1ccc(Cl)c(Cl)c1 |  | 49.8 | > 5 | > 60 | > 5 | > 5 |  |  | 2 |  |  |  |  |  | 
26 | COc1cc(NC(C)CCCN)c2ncccc2c1 (stereo not given) [PRIMAQUINE] |  |  |  |  |  |  |  |  |  |  |  |  |  |  | 5
